Assay results as given in ChEMBL document CHEMBL4425091, “Bafilomycins and Odoriferous Sesquiterpenoids from Streptomyces albolongus Isolated from Elephas maximus Feces” (J Nat Prod, 2016).
Converted amounts (≈) assume the structure as drawn. Structures can show the parent of a compound that is named as a salt. The source made the active and inactive calls.

Tests used:
NCI-H460 = test: Cytotoxicity against human NCI-H460 cells assessed as reduction in cell viability by MTT assay; assay type: functional, cell-based
Outline: (§1)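 MTT viability assay in human cancer cell lines. IC50 was defined as a 50% reduction of absorbance relative to the control assay. Adriamycin served as the positive control.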

Bacillus spizizenii [1] = test: Antibacterial activity against Bacillus subtilis ATCC 6633 at 100 ug/ml after 24 hrs by MTT based microbroth dilution assay; assay type: functional, organism-based
Caco-2 = test: Cytotoxicity against human Caco2 cells assessed as reduction in cell viability by MTT assay; assay type: functional, cell-based; outline: as §1
Cryptococcus neoformans [2] = test: Antifungal activity against Cryptococcus neoformans ATCC 208821 at 100 ug/ml after 72 hrs by MTT based microbroth dilution assay; assay type: functional, organism-based
Candida albicans [3] = test: Antifungal activity against Candida albicans ATCC MYA-2876 at 100 ug/ml after 48 hrs by MTT based microbroth dilution assay; assay type: functional, organism-based
SMMC-7721 = test: Cytotoxicity against human SMMC7721 cells assessed as reduction in cell viability by MTT assay; assay type: functional, cell-based; outline: as §1
Candida parapsilosis [4] = test: Antifungal activity against Candida parapsilosis ATCC 22019 at 100 ug/ml after 48 hrs by MTT based microbroth dilution assay; assay type: functional, organism-based
Staphylococcus aureus [5] = test: Antibacterial activity against Staphylococcus aureus ATCC 25923 at 100 ug/ml after 24 hrs by MTT based microbroth dilution assay; assay type: functional, organism-based
Escherichia coli = test: Antibacterial activity against Escherichia coli ATCC 25922 at 100 ug/ml after 24 hrs by MTT based microbroth dilution assay; assay type: functional, organism-based
BGC-823 = test: Cytotoxicity against human BGC823 cells assessed as reduction in cell viability by MTT assay; assay type: functional, cell-based; outline: as §1
Candida albicans [6] = test: Antifungal activity against Candida albicans ATCC MYA-2876 after 48 hrs by MTT based microbroth dilution assay; assay type: functional; details: ATCC MYA-2876, 48 h
Outline: (§2)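 MIC by broth microdilution in RPMI-1640 with NaHCO3 and MOPS, pH 7.0. DMSO stocks were 2-fold serially diluted to eight levels, then 10-fold in medium (1.1–0.0086 mg/mL). 10 µL was added to 100 µL yeast suspension: C. albicans and C. parapsilosis at 2 × 10^3 cfu/mL for 48 h; C. neoformans at 5 × 10^4 cfu/mL for 72 h; all at 28 °C. MTT added for 4 h, DMSO solubilization, A570.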

Cryptococcus neoformans [7] = test: Antifungal activity against Cryptococcus neoformans ATCC 208821 after 72 hrs by MTT based microbroth dilution assay; assay type: functional; details: ATCC 208821, 72 h; outline: as §2
Candida parapsilosis [8] = test: Antifungal activity against Candida parapsilosis ATCC 22019 after 48 hrs by MTT based microbroth dilution assay; assay type: functional; details: Lodderomyces parapsilosis, ATCC 22019, 48 h; outline: as §2
Bacillus spizizenii [9] = test: Antibacterial activity against Bacillus subtilis ATCC 6633 after 24 hrs by MTT based microbroth dilution assay; assay type: functional; details: ATCC 6633, 24 h
Outline: (§3)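 Two-fold broth microdilution MIC in LB medium (pH 7.0). Compounds dissolved in DMSO, serially diluted to eight levels (11.0−0.086 mg/mL), then each diluted 10-fold in medium (1.1−0.0086 mg/mL). 10 μL of this added to 100 μL of bacteria at 1 × 10^6 cfu/mL. Incubated 24 h at 28 °C. MTT added for 4 h, wells emptied, DMSO added, absorbance read at 570 nm.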

Staphylococcus aureus [10] = test: Antibacterial activity against Staphylococcus aureus ATCC 25923 after 24 hrs by MTT based microbroth dilution assay; assay type: functional; details: ATCC 25923, 24 h; outline: as §3

Row | Compound | Activity (NCI-H460) | Activity (Bacillus spizizenii [1]) | Activity (Caco-2) | Activity (Cryptococcus neoformans [2]) | Activity (Candida albicans [3]) | Activity (SMMC-7721) | Activity (Candida parapsilosis [4]) | Activity (Staphylococcus aureus [5]) | Activity (Escherichia coli) | Activity (BGC-823) | IC50 (NCI-H460) | MIC (Candida albicans [6]) | IC50 (Caco-2) | MIC (Cryptococcus neoformans [7]) | IC50 (SMMC-7721) | IC50 (BGC-823) | MIC (Candida parapsilosis [8]) | MIC (Bacillus spizizenii [9]) | MIC (Staphylococcus aureus [10])
1 | CC1(C)C[C@H]2[C@H]1CC[C@@]1(C)C[C@]2(O)CC[C@@H]1O | inactive | inactive | inactive | inactive | inactive | inactive | inactive | inactive | inactive | inactive | – | – | – | – | – | – | – | – | –
2 | C[C@H]1CC[C@@H](O)[C@@]2(C)CCCC[C@]12O | – | – | – | – | – | – | – | – | – | – | > 100 µM | 12.5 µg/mL (≈ 63 µM) | 85.5 µM | > 100 µg/mL | 41.7 µM | 34.6 µM | 3.13 µg/mL (≈ 15.8 µM) | – | –
3 | CC1=C[C@@H]2[C@@H](C(C)C)CC[C@H](C)[C@]2(O)CC1 | inactive | inactive | inactive | inactive | inactive | inactive | inactive | inactive | inactive | inactive | – | – | – | – | – | – | – | – | –
4 | C[C@H]1CC[C@@H](O)[C@@]2(C)C[C@H](O)CC[C@]12O | – | – | – | – | – | – | – | – | – | – | > 100 µM | 100 µg/mL (≈ 467 µM) | 42.5 µM | > 100 µg/mL | > 100 µM | 47.2 µM | 100 µg/mL (≈ 467 µM) | – | –
5 | CO/C1=C/C(C)=C/[C@@H](C)[C@@H](O)[C@@H](C)C/C(C)=C/C=C/[C@H](OC)C([C@@H](C)[C@@H](O)[C@H](C)C(=O)/C=C/[C@H](C)[C@H](O)C(C)C)OC1=O (some centres undefined) | – | inactive | – | inactive | inactive | – | inactive | inactive | inactive | – | 49.8 µM | – | 14.6 µM | – | 9.79 µM | 9.46 µM | – | – | –
6 | CO/C1=C\C(C)=C\[C@@H](C)[C@@H](O)[C@@H](C)C/C(C)=C/C=C/[C@H](OC)[C@@H]([C@@H](C)[C@@H](O)[C@H](C)[C@@]2(OC)CC[C@H](C)[C@@H](C(C)C)O2)OC1=O | – | inactive | – | inactive | inactive | – | inactive | inactive | inactive | – | > 100 µM | – | > 100 µM | – | 13.6 µM | 46.9 µM | – | – | –
7 | CO/C1=C\C(C)=C\[C@@H](C)[C@@H](O)[C@@H](C)C/C(C)=C/C=C/[C@H](OC)[C@@H]([C@@H](C)[C@@H](O)[C@H](C)[C@@]2(O)C[C@@H](OC(=O)/C=C/C(=O)O)[C@H](C)[C@@H](C(C)C)O2)OC1=O | – | – | – | – | – | – | – | – | – | – | 3.43 µM | 1.56 µg/mL (≈ 2.16 µM) | 1.89 µM | 1.56 µg/mL (≈ 2.16 µM) | 0.54 µM | 1.83 µM | 1.56 µg/mL (≈ 2.16 µM) | 12.5 µg/mL (≈ 17.3 µM) | 12.5 µg/mL (≈ 17.3 µM)
8 | CO/C1=C\C(C)=C\[C@@H](C)[C@@H](O)[C@@H](C)C/C(C)=C/C=C/[C@H](OC)[C@@H]([C@@H](C)[C@@H](O)[C@H](C)[C@@]2(OC)C[C@@H](OC(=O)/C=C/C(N)=O)[C@H](C)[C@@H](C(C)C)O2)OC1=O | – | inactive | – | inactive | inactive | – | inactive | inactive | inactive | – | 5.02 µM | – | 2.81 µM | – | 1.36 µM | 3.58 µM | – | – | –
9 | CO/C1=C\C(C)=C\[C@@H](C)[C@@H](O)[C@@H](C)C/C(C)=C/C=C/[C@H](OC)[C@@H]([C@@H](C)[C@@H](O)[C@H](C)[C@@]2(O)C[C@@H](OC)[C@H](C)[C@@H](C(C)C)O2)OC1=O [BAFILOMYCIN G] | – | inactive | – | inactive | inactive | – | inactive | inactive | inactive | – | > 100 µM | – | > 100 µM | – | 8.67 µM | 69.2 µM | – | – | –
10 | C/C1=C\[C@@H](O)C[C@H](C)/C=C/[C@H](C(C)(C)O)CC1 | inactive | inactive | inactive | inactive | inactive | inactive | inactive | inactive | inactive | inactive | – | – | – | – | – | – | – | – | –
11 | CO/C1=C\C(C)=C\[C@@H](C)[C@@H](O)[C@@H](C)C/C(C)=C/C=C/[C@H](OC)[C@@H]([C@@H](C)[C@@H](O)[C@H](C)[C@@]2(O)CC[C@H](C)[C@@H](C(C)C)O2)OC1=O | – | – | – | – | – | – | – | – | – | – | 44.1 µM | 100 µg/mL (≈ 165 µM) | 46.2 µM | 25 µg/mL (≈ 41.2 µM) | 10.1 µM | 11.8 µM | 3.13 µg/mL (≈ 5.16 µM) | – | –
12 | O=C(O)c1cn(C2CC2)c2cc(N3CCNCC3)c(F)cc2c1=O [CIPROFLOXACIN] | – | – | – | – | – | – | – | – | – | – | – | – | – | – | – | – | – | 0.25 µg/mL (≈ 0.754 µM) | –
13 | C[C@@H]1[C@H](O)[C@@H](C)/C=C/C=C/C=C/C=C/C=C/C=C/C=C/[C@H](O[C@@H]2O[C@H](C)[C@@H](O)[C@H](N)[C@@H]2O)C[C@@H]2O[C@](O)(C[C@@H](O)C[C@@H](O)[C@H](O)CC[C@@H](O)C[C@@H](O)CC(=O)O[C@H]1C)C[C@H](O)[C@H]2C(=O)O [AMPHOTERICIN B] | – | – | – | – | – | – | – | – | – | – | – | 1 µg/mL (≈ 1.08 µM) | – | 2 µg/mL (≈ 2.16 µM) | – | – | 2 µg/mL (≈ 2.16 µM) | – | –
14 | COc1cccc2c1C(=O)c1c(O)c3c(c(O)c1C2=O)C[C@@](O)(C(=O)CO)C[C@@H]3O[C@H]1C[C@H](N)[C@H](O)[C@H](C)O1 [DOXORUBICIN HYDROCHLORIDE] | – | – | – | – | – | – | – | – | – | – | 0.98 µM | – | 0.97 µM | – | 2.24 µM | – | – | – | –
15 | CO/C1=C\C(C)=C\[C@@H](C)[C@@H](O)[C@@H](C)C/C(C)=C/C=C/[C@H](OC)[C@@H]([C@@H](C)[C@@H](O)[C@H](C)[C@@]2(O)C[C@@H](O)[C@H](C)[C@@H](C(C)C)O2)OC1=O [BAFILOMYCIN A1] | – | inactive | – | inactive | inactive | – | inactive | inactive | inactive | – | 12.4 µM | – | 5.49 µM | – | 2.03 µM | 6.47 µM | – | – | –
16 | CC1(C)C[C@H]2[C@H]1CC[C@]1(C)CCC[C@@]2(O)C1 | inactive | inactive | inactive | inactive | inactive | inactive | inactive | inactive | inactive | inactive | – | – | – | – | – | – | – | – | –
17 | CO/C1=C\C(C)=C\[C@@H](C)[C@@H](O)[C@@H](C)C/C(C)=C/C=C/[C@H](OC)[C@@H]([C@@H](C)[C@@H](O)[C@H](C)[C@@]2(OC)C[C@@H](O)[C@H](C)[C@@H](C(C)C)O2)OC1=O | – | inactive | – | inactive | inactive | – | inactive | inactive | inactive | – | 26.7 µM | – | 10.2 µM | – | 9.42 µM | 22.4 µM | – | – | –
18 | CO/C1=C\C(C)=C\[C@@H](C)[C@@H](O)[C@@H](C)C/C(C)=C/C=C/[C@H](OC)[C@@H]([C@@H](C)[C@@H](O)[C@H](C)[C@@]2(O)C[C@@H](OC(=O)/C=C/C(N)=O)[C@H](C)[C@@H](C(C)C)O2)OC1=O | – | – | – | – | – | – | – | – | – | – | 2.34 µM | 100 µg/mL (≈ 139 µM) | 2.3 µM | 25 µg/mL (≈ 34.7 µM) | 1.05 µM | 0.99 µM | 1.56 µg/mL (≈ 2.17 µM) | – | –
19 | C[C@H]1[C@@H](O)CC[C@@]2(C)CCCC[C@]12O | – | inactive | – | inactive | inactive | – | inactive | inactive | inactive | – | > 100 µM | – | > 100 µM | – | > 100 µM | 49.3 µM | – | – | –
